Tests used:
[1] = system: Mycobacterium tuberculosis; assay: Antitubercular activity against Mycobacterium tuberculosis H37Ra; format: functional
Procedure, shortened: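 Microplate alamar blue assay with M. tuberculosis H37Ra as test organism; MIC recorded in µg/mL; isoniazid and kanamycin sulfate served as reference drugs.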

NCI-H187 = assay: Cytotoxicity against human NCI-H187 cells after 72 hrs by SRB assay; format: functional, cell-based; details: NCI-H187, 72 h
Procedure, shortened: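 Small cell lung cancer NCI-H187 cells exposed at 37 °C for 72 h, then sulforhodamine B added for read-out; IC50 given in µg/mL; ellipticine as reference substance.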

Row | Structure (SMILES) | MIC [1] | IC50 (NCI-H187)
1 | COC(=O)[C@@]1(C)CC(=O)C=C2[C@@]3(C)C=C(c4ccoc4)O[C@]21CC[C@H]3C | < 12.5 µg/mL | < 5 µg/mL
2 | C[C@@H]1CCC2=C(C[C@H]3C[C@]2(C)C(=O)O3)[C@@]1(C)CC(=O)c1ccoc1 | < 12.5 µg/mL | < 5 µg/mL
3 | C[C@@H]1CCC2=C(C[C@H]3C[C@]2(C)C(=O)O3)[C@@]1(C)CCc1ccoc1 | < 12.5 µg/mL | < 5 µg/mL
4 | C[C@@H]1CCC2=C(CCC[C@]2(C)C(=O)O)[C@@]1(C)CCc1ccoc1 | < 12.5 µg/mL | < 5 µg/mL

— ChEMBL document CHEMBL1142559, “ent-halimane diterpenes and a guaiane sesquiterpene from Cladogynos orientalis” (J Nat Prod, 2005)
